Measurements as given in ChEMBL document CHEMBL3108739, “Activation and inhibition of thermosensitive TRP channels by voacangine, an alkaloid present in Voacanga africana, an African tree” (J Nat Prod, 2014).
The source made the active and inactive calls. No cut-off for these calls is given here.

Experiments:
[1] = biological target: Transient receptor potential cation channel subfamily A member 1 (Homo sapiens, UniProt O75762); experiment: Agonist activity at TRPA1 isolated from human W138 cells expressed in HEK T-REx cells assessed as intracellular Ca2+ influx at 10 to 100 uM by Fluo-4 AM staining-based fluorescence analysis; format: cell-based
Chain of Transient receptor potential cation channel subfamily A member 1 (O75762 whole entry): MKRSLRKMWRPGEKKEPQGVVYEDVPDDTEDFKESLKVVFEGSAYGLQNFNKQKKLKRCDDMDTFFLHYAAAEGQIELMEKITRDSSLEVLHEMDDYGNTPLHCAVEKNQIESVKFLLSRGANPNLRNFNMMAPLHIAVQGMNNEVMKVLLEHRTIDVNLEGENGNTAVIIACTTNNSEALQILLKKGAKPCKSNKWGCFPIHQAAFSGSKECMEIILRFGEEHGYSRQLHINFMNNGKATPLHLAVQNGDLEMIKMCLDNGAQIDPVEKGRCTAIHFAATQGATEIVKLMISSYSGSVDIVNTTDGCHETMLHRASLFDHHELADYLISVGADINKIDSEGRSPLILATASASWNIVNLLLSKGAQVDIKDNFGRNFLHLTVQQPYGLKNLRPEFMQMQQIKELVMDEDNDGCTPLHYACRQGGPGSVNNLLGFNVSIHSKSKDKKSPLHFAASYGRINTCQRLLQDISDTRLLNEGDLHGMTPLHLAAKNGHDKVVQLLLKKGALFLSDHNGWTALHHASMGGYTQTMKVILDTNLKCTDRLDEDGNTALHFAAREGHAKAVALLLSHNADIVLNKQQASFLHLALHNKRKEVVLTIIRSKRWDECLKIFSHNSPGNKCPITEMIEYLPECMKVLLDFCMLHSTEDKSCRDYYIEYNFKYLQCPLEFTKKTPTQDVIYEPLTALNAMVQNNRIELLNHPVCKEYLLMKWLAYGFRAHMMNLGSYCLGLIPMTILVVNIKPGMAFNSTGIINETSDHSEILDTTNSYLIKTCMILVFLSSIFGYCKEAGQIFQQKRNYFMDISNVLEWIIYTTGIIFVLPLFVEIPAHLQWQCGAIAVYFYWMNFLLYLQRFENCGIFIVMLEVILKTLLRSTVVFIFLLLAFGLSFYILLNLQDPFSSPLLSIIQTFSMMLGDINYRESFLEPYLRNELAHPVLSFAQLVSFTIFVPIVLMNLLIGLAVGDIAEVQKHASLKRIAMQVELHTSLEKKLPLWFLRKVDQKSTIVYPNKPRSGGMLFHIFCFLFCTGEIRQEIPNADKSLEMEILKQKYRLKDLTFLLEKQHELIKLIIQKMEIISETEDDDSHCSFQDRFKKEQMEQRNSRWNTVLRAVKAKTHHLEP
Procedure, shortened: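 Tetracycline-induced (1 μg/mL) stable hTRPA1 in HEK T-REx cells, Fluo-4 AM loaded (3 μM, 1 h, 37 °C) in HEPES buffer pH 7.4 with probenecid; Ca2+ read at 37 °C. Compound 0.01−100 μM; HC-030031 30 μM pretreated 3 min. Responses as % of 5 μM ionomycin or of 100 μM AITC; TREx cells without TRPA1 as control; n = 4−8.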

[2] = biological target: Transient receptor potential cation channel subfamily M member 8 (Mus musculus) (UniProt Q8R4D5); settings: Dorsal root ganglion, HEK T-REx, 10 to 50 uM
Chain of Transient receptor potential cation channel subfamily M member 8 (Mus musculus) (Q8R4D5 whole entry): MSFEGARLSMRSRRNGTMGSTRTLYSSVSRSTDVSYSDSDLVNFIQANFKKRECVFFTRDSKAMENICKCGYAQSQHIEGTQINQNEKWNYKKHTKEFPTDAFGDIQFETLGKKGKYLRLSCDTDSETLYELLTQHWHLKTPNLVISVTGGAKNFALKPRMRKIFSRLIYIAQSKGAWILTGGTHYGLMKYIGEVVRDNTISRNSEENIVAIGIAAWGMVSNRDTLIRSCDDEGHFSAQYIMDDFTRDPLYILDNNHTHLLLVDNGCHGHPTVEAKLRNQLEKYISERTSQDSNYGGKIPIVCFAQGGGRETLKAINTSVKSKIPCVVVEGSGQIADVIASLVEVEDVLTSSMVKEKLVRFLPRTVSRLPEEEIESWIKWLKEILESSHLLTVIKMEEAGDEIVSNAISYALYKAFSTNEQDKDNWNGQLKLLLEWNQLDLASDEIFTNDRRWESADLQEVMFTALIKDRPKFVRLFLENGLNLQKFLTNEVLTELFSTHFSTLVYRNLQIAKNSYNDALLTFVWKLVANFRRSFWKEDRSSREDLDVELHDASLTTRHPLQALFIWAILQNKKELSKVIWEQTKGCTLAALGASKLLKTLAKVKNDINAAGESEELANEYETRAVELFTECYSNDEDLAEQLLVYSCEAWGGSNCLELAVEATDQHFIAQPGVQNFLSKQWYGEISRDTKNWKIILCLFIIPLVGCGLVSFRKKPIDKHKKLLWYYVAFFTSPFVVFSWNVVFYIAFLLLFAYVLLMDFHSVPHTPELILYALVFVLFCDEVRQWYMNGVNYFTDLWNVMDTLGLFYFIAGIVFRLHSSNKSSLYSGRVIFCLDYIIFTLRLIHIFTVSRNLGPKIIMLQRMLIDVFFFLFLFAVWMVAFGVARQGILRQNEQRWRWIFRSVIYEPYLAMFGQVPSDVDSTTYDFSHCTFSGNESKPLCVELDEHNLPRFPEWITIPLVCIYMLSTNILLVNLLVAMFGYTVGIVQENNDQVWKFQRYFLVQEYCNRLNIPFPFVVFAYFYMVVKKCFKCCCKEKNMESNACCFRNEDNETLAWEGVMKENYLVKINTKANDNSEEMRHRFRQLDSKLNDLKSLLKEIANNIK

[3] = biological target: T1, Transient receptor potential cation channel subfamily V member 1 (Homo sapiens, UniProt Q8NER1); experiment: Competitive antagonist activity at human brain TRPV1 expressed in HEK293T cells assessed as inhibition of CAP-induced intracellular Ca2+ influx preincubated for 3 mins followed by CAP challenge by Schlid plot analysis; format: cell-based
T1 sequence (Q8NER1 whole entry): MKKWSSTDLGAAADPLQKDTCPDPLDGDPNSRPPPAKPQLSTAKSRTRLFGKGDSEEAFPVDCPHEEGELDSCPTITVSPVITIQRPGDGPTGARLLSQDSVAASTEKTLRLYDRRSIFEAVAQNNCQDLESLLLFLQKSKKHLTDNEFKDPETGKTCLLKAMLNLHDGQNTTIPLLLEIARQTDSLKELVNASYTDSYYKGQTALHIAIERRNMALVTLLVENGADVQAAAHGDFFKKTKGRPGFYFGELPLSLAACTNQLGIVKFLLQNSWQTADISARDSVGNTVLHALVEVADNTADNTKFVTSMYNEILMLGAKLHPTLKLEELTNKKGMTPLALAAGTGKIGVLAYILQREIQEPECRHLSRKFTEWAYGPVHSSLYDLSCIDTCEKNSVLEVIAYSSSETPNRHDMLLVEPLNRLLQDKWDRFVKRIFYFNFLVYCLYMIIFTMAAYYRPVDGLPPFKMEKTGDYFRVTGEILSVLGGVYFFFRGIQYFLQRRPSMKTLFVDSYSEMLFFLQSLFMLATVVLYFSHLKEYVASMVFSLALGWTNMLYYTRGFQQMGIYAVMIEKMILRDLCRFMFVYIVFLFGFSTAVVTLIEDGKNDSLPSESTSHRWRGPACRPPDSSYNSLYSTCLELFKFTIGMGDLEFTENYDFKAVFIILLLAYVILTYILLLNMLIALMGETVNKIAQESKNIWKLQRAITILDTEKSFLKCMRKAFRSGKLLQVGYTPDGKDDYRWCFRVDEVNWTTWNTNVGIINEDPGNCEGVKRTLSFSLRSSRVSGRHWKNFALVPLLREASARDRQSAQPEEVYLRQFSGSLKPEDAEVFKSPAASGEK
Procedure, shortened: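 hTRPV1-HEK293T; capsaicin curves 0.0001−10 μM with 10, 30, 50 μM compound after 3 min preincubation. Schild plots (log(dose ratio − 1) vs log antagonist), six series; slope not differing from unity taken as competitive; KB derived.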

[4] = biological target: T2, Transient receptor potential cation channel subfamily V member 3 (Homo sapiens) (UniProt Q8NET8); experiment: Antagonist activity at human TRPV3 expressed in HEK293T cells assessed as menthol-induced intracellular Ca2+ influx at 100 uM by Fluo-4 AM staining-based fluorescence analysis; format: cell-based; settings: HEK-293T
T2 sequence (whole entry): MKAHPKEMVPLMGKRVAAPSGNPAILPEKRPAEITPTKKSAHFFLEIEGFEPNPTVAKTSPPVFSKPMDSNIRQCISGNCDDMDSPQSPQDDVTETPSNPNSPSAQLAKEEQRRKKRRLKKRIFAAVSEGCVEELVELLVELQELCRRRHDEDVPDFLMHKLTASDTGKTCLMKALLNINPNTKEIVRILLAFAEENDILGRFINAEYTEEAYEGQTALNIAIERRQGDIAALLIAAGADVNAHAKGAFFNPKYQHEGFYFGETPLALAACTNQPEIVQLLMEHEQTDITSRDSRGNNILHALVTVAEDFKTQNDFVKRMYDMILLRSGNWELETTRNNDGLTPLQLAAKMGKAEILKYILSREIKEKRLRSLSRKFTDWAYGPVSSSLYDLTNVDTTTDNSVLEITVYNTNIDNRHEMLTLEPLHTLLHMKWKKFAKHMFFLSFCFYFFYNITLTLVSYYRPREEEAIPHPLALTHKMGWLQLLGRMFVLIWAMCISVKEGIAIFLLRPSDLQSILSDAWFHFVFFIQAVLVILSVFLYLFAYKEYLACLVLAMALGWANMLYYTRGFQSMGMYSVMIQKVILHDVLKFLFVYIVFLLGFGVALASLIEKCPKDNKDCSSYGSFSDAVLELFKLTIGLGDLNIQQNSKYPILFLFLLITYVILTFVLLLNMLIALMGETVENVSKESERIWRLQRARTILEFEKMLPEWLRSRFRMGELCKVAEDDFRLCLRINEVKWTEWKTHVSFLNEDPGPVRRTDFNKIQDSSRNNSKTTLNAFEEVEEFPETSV
Procedure, shortened: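 hTRPV3 transiently expressed in HEK293T; loading and assay at 25 °C, Fluo-4 with probenecid buffer pH 7.4. Agonist 100 and 300 μM menthol, 5 μM ruthenium red as reference; 100 μM compound alone or pretreated 3 min. Data as % of 1000 μM menthol.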

[5] = biological target: T1, Transient receptor potential cation channel subfamily V member 1; experiment: Agonist activity at human brain TRPV1 expressed in HEK293T cells assessed as intracellular Ca2+ influx at 100 uM by Fluo-4 AM staining-based fluorescence analysis; format: cell-based; settings: HEK-293T
Procedure, shortened: (§1)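 Stable hTRPV1 in HEK293T (G418 selected), Fluo-4 loaded, 37 °C. 100 μM compound alone, or pretreated 3 min before 0.01 μM capsaicin; 10 μM BCTC reference. Data as % of 10 μM capsaicin.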

[6] = biological target: Transient receptor potential cation channel subfamily M member 8 (Mus musculus) (UniProt Q8R4D5); settings: Dorsal root ganglion, HEK T-REx, 100 uM
[7] = biological target: T1, Transient receptor potential cation channel subfamily V member 1; experiment: Antagonist activity at human brain TRPV1 expressed in HEK293T cells assessed as CAP-induced intracellular Ca2+ influx at 100 uM by Fluo-4 AM staining-based fluorescence analysis; format: cell-based; settings: HEK-293T; procedure, shortened: as §1
[8] = biological target: T1, Transient receptor potential cation channel subfamily V member 1; experiment: Antagonist activity at human brain TRPV1 expressed in HEK293T cells assessed as inhibition of CAP-induced intracellular Ca2+ influx by fluorescence-based assay; format: cell-based, HEK-293T
Procedure, shortened: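 hTRPV1-HEK293T, Fluo-4 Ca2+ at 37 °C; antagonist (0.3−100 μM) preincubated 3 min then 0.01 μM capsaicin; DMSO final 0.1−1%. IC50 from dose−inhibition curves; data as % of 10 μM capsaicin.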

[9] = biological target: Transient receptor potential cation channel subfamily M member 8 (Mus musculus) (UniProt Q8R4D5); settings: Dorsal root ganglion, HEK T-REx, 100 uM; remark: listed apart in the source
[10] = biological target: Transient receptor potential cation channel subfamily M member 8 (Mus musculus) (UniProt Q8R4D5); settings: Dorsal root ganglion, HEK T-REx, 3 to 30 uM
[11] = biological target: T1, Transient receptor potential cation channel subfamily V member 1; experiment: Antagonist activity at human brain TRPV1 expressed in HEK293T cells assessed as inhibition of proton-induced intracellular Ca2+ influx at 10 uM by fluorescence-based assay; settings: HEK-293T
[12] = biological target: Transient receptor potential cation channel subfamily M member 8 (Mus musculus) (UniProt Q8R4D5); experiment: (§2) Antagonist at TRPM8 isolated from mouse dorsal root ganglion cells expressed in HEK T-REx cells assessed as inhibition of menthol-induced intracellular Ca2+ influx by fluorescence-based assay; format: cell-based
Procedure, shortened: (§3)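 Tetracycline-induced mTRPM8 in HEK T-REx, Fluo-4 Ca2+ at 37 °C. Antagonists (e.g. 0.01−100 μM, CNA up to 500 μM) preincubated 3 min before 10 μM menthol. IC50 from dose−inhibition curves, data as % of 10 μM menthol; n = 4−12.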

[13] = biological target: Transient receptor potential cation channel subfamily M member 8 (Mus musculus, UniProt Q8R4D5); experiment: as §2; format: cell-based; procedure, shortened: as §3
Chain of Transient receptor potential cation channel subfamily M member 8 (Q8R4D5 whole entry): as the sequence (Q8R4D5 whole entry) above

[14] = biological target: T1, Transient receptor potential cation channel subfamily V member 1; experiment: Competitive antagonist activity at […] Wistar rat DRG neurons assessed as inhibition of CAP-induced intracellular Ca2+ influx at 100 uM preincubated for 3 mins followed by CAP challenge; format: cell-based
Procedure, shortened: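 Primary DRG neurons from 4-week-old Wistar rats, collagenase-dissociated, cultured with NGF 24−36 h. Fluo-4 Ca2+ imaging with superfusion of 0.1 μM capsaicin and 100 μM compound.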

For `CC[C@H]1C[C@@H]2CN3CCc4c([nH]c5ccc(OC)cc45)[C@](C(=O)OC)(C2)[C@H]13` [VOACANGINE], the Activity [1] was “inactive”, the inhibition [2] was “Active” and the Kb ([3]; HEK-293T) was 18 µM. The Kb ([3]; read-out: pA2 (converted)) was 20 µM, the Activity [4] was “inactive” and the Activity [5] was “inactive”. The inhibition [6] was “Active”, the Activity [7] was “Active” and the IC50 [8] was 50 µM. For the same compound, the inhibition ([8]; HEK-293T) was “Dose-dependent effect”, the inhibition [9] was “Active” and the inhibition [10] was “inactive”. For the same compound, the inhibition [11] was “inactive”, the inhibition [12] was “Dose-dependent effect” and the IC50 [13] was 9 µM. The inhibition [14] was “Active”.
